Common to all, as to assay type: functional
In assay [1] the test system is Acinetobacter. Description: In vitro antibacterial activity against Acinetobacter CMX 669. A digest of the protocol:
(§1)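 Agar dilution MIC: strains grown overnight in brain-heart infusion broth at 36 °C; test compound stock 2000 µg/mL serially diluted 2-fold into BHI agar for final 200 to 0.005 µg/mL; plates inoculated with about 10⁴ organisms, incubated 36 °C for 18 h. MIC (µg/mL) taken as lowest concentration giving no visible growth; ciprofloxacin run side by side as reference.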

For assay [2], the system named is Escherichia coli. The assay can be described thus: In vitro antibacterial activity against Escherichia coli Juhl. The procedure, abridged: as §1
Assay [3] deals with Klebsiella aerogenes. The assay can be described thus: In vitro antibacterial activity against Enterobacter aerogenes ATCC 13048. A digest of the protocol:
as §1

The subject of assay [4] is Pseudomonas aeruginosa. Description: In vitro antibacterial activity against Pseudomonas aeruginosa 5007. The procedure, abridged: as §1
The test system of assay [5] is Pseudomonas aeruginosa. The assay can be described thus: In vitro antibacterial activity against Pseudomonas aeruginosa K799/WT. The procedure, abridged:
as §1

In assay [6] the test system is Staphylococcus aureus. The assay can be described thus: In vitro antibacterial activity against Staphylococcus aureus 45. The procedure, abridged:
as §1

Assay [7] concerns Staphylococcus aureus. The assay can be described thus: In vitro antibacterial activity against Staphylococcus aureus CMX 686B. The procedure, abridged:
as §1

Assay [8] relates to Staphylococcus epidermidis. Description: In vitro antibacterial activity against Staphylococcus epidermidis 3519. The procedure, abridged:
as §1

The subject of assay [9] is Streptococcus agalactiae. Description: In vitro antibacterial activity against Streptococcus agalactiae CMS 508. The procedure, abridged: as §1
In assay [10] the test system is Staphylococcus aureus. Description: In vitro antibacterial activity against Staphylococcus aureus ATCC 6538P. A digest of the protocol:
as §1

The subject of assay [11] is Streptococcus equinus. The assay can be described thus: In vitro antibacterial activity against Streptococcus bovis A5169. A digest of the protocol: as §1
Assay [12] relates to Enterococcus faecium. The assay can be described thus: In vitro antibacterial activity against Streptococcus faecium ATCC 8043. The procedure, abridged: as §1
Assay [13] relates to Streptococcus pyogenes. Description: In vitro antibacterial activity against Streptococcus pyogenes 930. A digest of the protocol: as §1
Assay [14] concerns Klebsiella pneumoniae. Description: In vitro antibacterial activity against Klebsiella pneumoniae 8045. The procedure, abridged: as §1
Assay [15] concerns Staphylococcus aureus. Description: In vitro antibacterial activity against Staphylococcus aureus A5177. The procedure, abridged: as §1

≈ marks a conversion by molar mass, not a printed value.

Broadly, the MIC is the lowest concentration that inhibits growth of the organism. Low values mean a more susceptible organism, high ones a less susceptible organism.

Consider `CCn1cc(C(=O)O)c(=O)c2cc(F)c(C3=NCCCO3)cc21`, for which the MIC in [1] is more than 100 µg/mL; in [2], 50 µg/mL (≈ 157 µM); in assay [3] it was more than 100 µg/mL; in [4], more than 100 µg/mL; in [5], more than 100 µg/mL; in [6], more than 100 µg/mL. Besides, the MIC in [7] is 50 µg/mL (≈ 157 µM); in assay [8] it was more than 100 µg/mL; in assay [9] it was more than 100 µg/mL; in assay [10], 50 µg/mL (≈ 157 µM); in assay [11], more than 100 µg/mL; in assay [12], more than 100 µg/mL. The MIC in assay [13] is more than 100 µg/mL; in assay [14], 25 µg/mL (≈ 78.5 µM); in [15], more than 100 µg/mL.

In the case of `CCn1cc(C(=O)O)c(=O)c2cc(F)c(-c3coc(N)n3)cc21`, the MIC in [1] is more than 100 µg/mL; in assay [2] it was 50 µg/mL (≈ 158 µM); in [3] it was 50 µg/mL (≈ 158 µM); in [4], more than 100 µg/mL; in [5] it was more than 100 µg/mL; in assay [6] it was 50 µg/mL (≈ 158 µM). The MIC in assay [7] is 12.5 µg/mL (≈ 39.4 µM); in assay [8] it was 50 µg/mL (≈ 158 µM); in assay [9], 100 µg/mL (≈ 315 µM); in [10] it was 12.5 µg/mL (≈ 39.4 µM); in assay [11], more than 100 µg/mL; in assay [12] it was more than 100 µg/mL. In addition, the MIC in [13] was found to be 100 µg/mL (≈ 315 µM); in assay [14] it was 25 µg/mL (≈ 78.8 µM); in assay [15], 25 µg/mL (≈ 78.8 µM).

As to `CCn1cc(C(=O)O)c(=O)c2cc(F)c(-c3coc(C)n3)cc21`, the MIC in [1] was found to be 12.5 µg/mL (≈ 39.5 µM); in [2], 6.2 µg/mL (≈ 19.6 µM); in [3], 50 µg/mL (≈ 158 µM); in [4], 50 µg/mL (≈ 158 µM); in [5] it was 50 µg/mL (≈ 158 µM); in [6], 3.1 µg/mL (≈ 9.8 µM). Moreover, the MIC in assay [7] amounted to 0.78 µg/mL (≈ 2.47 µM); in assay [8] it was 3.1 µg/mL (≈ 9.8 µM); in [9], 50 µg/mL (≈ 158 µM); in assay [10], 1.56 µg/mL (≈ 4.93 µM); in assay [11] it was 100 µg/mL (≈ 316 µM); in [12] it was 100 µg/mL (≈ 316 µM). Further, the MIC in assay [13] was determined as 100 µg/mL (≈ 316 µM); in assay [14], 3.1 µg/mL (≈ 9.8 µM); in [15] it was 3.1 µg/mL (≈ 9.8 µM).

As for `CCn1cc(C(=O)O)c(=O)c2cc(F)c(C(=O)O)cc21`, the MIC in [1], in assay [2], in [3], in assay [4], in assay [5] and in assay [6] was more than 100 µg/mL throughout. For the same compound, the MIC in assay [7], in assay [8], in [9], in [10], in assay [11] and in [12] was more than 100 µg/mL throughout. The MIC in [13], in [14] and in [15] was more than 100 µg/mL each time.

For `CCn1cc(C(=O)O)c(=O)c2cc(F)c(C(=O)NCCO)cc21`, the MIC is more than 100 µg/mL in [1]; 50 µg/mL (≈ 155 µM) in assay [2]; more than 100 µg/mL in [3]; more than 100 µg/mL in assay [4]; more than 100 µg/mL in [5]; more than 100 µg/mL in assay [6]. In addition, the MIC in assay [7], in assay [8], in assay [9], in assay [10], in assay [11] and in [12] was more than 100 µg/mL throughout. Besides, the results for the MIC in assay [13], in assay [14] and in assay [15] were more than 100 µg/mL, 50 µg/mL (≈ 155 µM) and more than 100 µg/mL, respectively.

As for `CCn1cc(C(=O)O)c(=O)c2cc(F)c(C3=NCCO3)cc21`, the MIC in [1] is 50 µg/mL (≈ 164 µM); in assay [2], 12.5 µg/mL (≈ 41.1 µM); in assay [3], 12.5 µg/mL (≈ 41.1 µM); in assay [4], more than 100 µg/mL; in [5], more than 100 µg/mL; in [6], 50 µg/mL (≈ 164 µM). For the same compound, the MIC was 12.5 µg/mL (≈ 41.1 µM) in assay [7]; 50 µg/mL (≈ 164 µM) in [8]; more than 100 µg/mL in assay [9]; 25 µg/mL (≈ 82.2 µM) in assay [10]; more than 100 µg/mL in [11]; more than 100 µg/mL in assay [12]. The MIC in [13] is more than 100 µg/mL; in [14] it was 6.2 µg/mL (≈ 20.4 µM); in assay [15], 25 µg/mL (≈ 82.2 µM).

Take `CCn1cc(C(=O)O)c(=O)c2cc(F)c(-c3ccc(C)o3)cc21`: the MIC in assay [1] is 25 µg/mL (≈ 79.3 µM); in assay [2], 12.5 µg/mL (≈ 39.6 µM); in assay [3], 12.5 µg/mL (≈ 39.6 µM); in [4] it was more than 100 µg/mL; in assay [5], more than 100 µg/mL; in assay [6], 1.56 µg/mL (≈ 4.95 µM). Besides, the MIC in assay [7] was 0.78 µg/mL (≈ 2.47 µM); in [8], 1.56 µg/mL (≈ 4.95 µM); in assay [9], 50 µg/mL (≈ 159 µM); in assay [10] it was 1.56 µg/mL (≈ 4.95 µM); in assay [11] it was more than 100 µg/mL; in assay [12] it was more than 100 µg/mL. Besides, the values for the MIC in [13], in [14] and in assay [15] were 50 µg/mL (≈ 159 µM), 6.2 µg/mL (≈ 19.7 µM) and 1.56 µg/mL (≈ 4.95 µM), respectively.

Take `CCn1cc(C(=O)O)c(=O)c2cc(F)c(C3=NC(C)(C)CO3)cc21`: the MIC in assay [1] is more than 100 µg/mL; in assay [2] it was more than 100 µg/mL; in assay [3], more than 100 µg/mL; in [4], more than 100 µg/mL; in assay [5], more than 100 µg/mL; in assay [6], 100 µg/mL (≈ 301 µM). The MIC in assay [7] is 12.5 µg/mL (≈ 37.6 µM); in [8], 50 µg/mL (≈ 150 µM); in assay [9], more than 100 µg/mL; in [10], 25 µg/mL (≈ 75.2 µM); in assay [11], more than 100 µg/mL; in [12], more than 100 µg/mL. For the same compound, the results for the MIC in assay [13], in assay [14] and in [15] were more than 100 µg/mL, 100 µg/mL (≈ 301 µM) and 25 µg/mL (≈ 75.2 µM), respectively.

For `CCn1cc(C(=O)O)c(=O)c2cc(F)c(-c3cocn3)cc21`, the MIC in [1] is 50 µg/mL (≈ 165 µM); in assay [2], 12.5 µg/mL (≈ 41.4 µM); in [3], 12.5 µg/mL (≈ 41.4 µM); in assay [4], more than 100 µg/mL; in [5], 100 µg/mL (≈ 331 µM); in assay [6], 25 µg/mL (≈ 82.7 µM). Also, the MIC in assay [7] was 6.2 µg/mL (≈ 20.5 µM); in assay [8], 12.5 µg/mL (≈ 41.4 µM); in [9], more than 100 µg/mL; in assay [10], 6.2 µg/mL (≈ 20.5 µM); in assay [11], more than 100 µg/mL; in [12], more than 100 µg/mL. In addition, the figures for the MIC in assay [13], in [14] and in assay [15] were more than 100 µg/mL, 6.2 µg/mL (≈ 20.5 µM) and 12.5 µg/mL (≈ 41.4 µM), respectively.

In the case of `CCn1cc(C(=O)O)c(=O)c2cc(F)c(-c3c[nH]cn3)cc21.Cl`, the MIC is more than 100 µg/mL in [1]; 25 µg/mL in [2]; 50 µg/mL in assay [3]; more than 100 µg/mL in [4]; more than 100 µg/mL in assay [5]; 50 µg/mL in assay [6]. The MIC is 12.5 µg/mL in assay [7]; 50 µg/mL in assay [8]; 50 µg/mL in [9]; 12.5 µg/mL in assay [10]; more than 100 µg/mL in [11]; more than 100 µg/mL in assay [12]. In addition, the MIC in assay [13] was found to be 50 µg/mL; in assay [14] it was 12.5 µg/mL; in assay [15], 25 µg/mL.

As for `O=C(O)c1cn(C2CC2)c2cc(N3CCNCC3)c(F)cc2c1=O` [CIPROFLOXACIN], the MIC amounted to 0.78 µg/mL (≈ 2.35 µM) in assay [1]; 0.05 µg/mL (≈ 0.151 µM) in assay [3]; 0.2 µg/mL (≈ 0.604 µM) in [4]; 0.2 µg/mL (≈ 0.604 µM) in assay [5]; 1.56 µg/mL (≈ 4.71 µM) in [6]; 0.2 µg/mL (≈ 0.604 µM) in assay [7]. Moreover, the MIC turned out to be 0.39 µg/mL (≈ 1.18 µM) in [8]; 0.39 µg/mL (≈ 1.18 µM) in assay [9]; 0.1 µg/mL (≈ 0.302 µM) in [10]; 1.56 µg/mL (≈ 4.71 µM) in assay [11]; 0.39 µg/mL (≈ 1.18 µM) in assay [12]; 0.39 µg/mL (≈ 1.18 µM) in [13]. The MIC was 0.02 µg/mL (≈ 0.0604 µM) in [14] and 0.39 µg/mL (≈ 1.18 µM) in assay [15].

The record behind these values is ChEMBL document CHEMBL1125111, “The synthesis and antibacterial activities of quinolones containing five- and six-membered heterocyclic substituents at the 7-position” (1990).
